Measurements taken from ChEMBL document CHEMBL1124079, “Methotrexate analogues. 31. Meta and ortho isomers of aminopterin, compounds with a double bond in the side chain, and a novel analogue modified at the alpha-carbon: chemical and in vitro biological studies” (J Med Chem, 1988).

Tests used:
L1210 [1] = assay: Inhibitory activity against growth of mouse L1210 leukemia cells; type: functional, cell-based
Dihydrofolate reductase [2] = target: T1, Dihydrofolate reductase (Mus musculus, UniProt P00375); assay: Inhibitory activity against dihydrofolate reductase(DHFR) isolated from L1210 murine leukemia cells; type: cell-free
T1 sequence (P00375 whole entry): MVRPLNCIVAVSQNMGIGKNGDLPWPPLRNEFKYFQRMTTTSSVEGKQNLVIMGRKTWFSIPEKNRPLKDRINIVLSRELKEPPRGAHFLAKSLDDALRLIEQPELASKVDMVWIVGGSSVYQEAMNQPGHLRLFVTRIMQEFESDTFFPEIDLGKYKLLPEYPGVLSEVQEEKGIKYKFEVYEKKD
Summary of the method: (§1)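 DHFR purified from L1210 murine leukemia cells by affinity chromatography on MTX-Sepharose, then used as the enzyme source for inhibitor titration; IC50 read from the enzyme-activity titration curve.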

L1210 [3] = assay: Inhibitory activity against cultured L1210 cells; settings: Mus musculus
L1210 [4] = assay: Growth inhibitory activity against cultured L1210 cells; type: functional, cell-based; settings: Mus musculus
Dihydrofolate reductase [5] = target: T1, Dihydrofolate reductase; assay: Inhibitory activity against dihydrofolate reductase(DHFR); summary of the method: as §1
L1210 [6] = assay: Inhibitory activity against L1210 cells; type: functional, cell-based; settings: Mus musculus
L1210 ( R81) [7] = assay: Inhibitory activity against L1210/R81 cells; type: functional, cell-based; settings: Mus musculus
[8] = target: T2, Dihydrofolate reductase (Mus musculus) (UniProt P00375); assay: Inhibitory activity against dihydrofolate reductase(DHFR) isolated from L1210 murine leukemia cells at 50 uM; type: cell-free
T2 sequence (whole entry): T1 sequence (P00375 whole entry)

L1210 ( R81) [9] = assay: Inhibition of the growth of the MTX-resistant L1210/R81 cell line; type: functional, cell-based; settings: Mus musculus

SMILES: Nc1nc(N)c2nc(CNc3cccc(C(=O)NC(CCC(=O)O)C(=O)O)c3)cnc2n1 (centres undefined)
- IC50 (L1210 [1]): 1.5 µM
- IC50 (Dihydrofolate reductase [2]): 200 µM

SMILES: CN(Cc1cnc2nc(N)nc(N)c2n1)c1ccc(C(=O)N[C@@H](CCC(=O)O)C(=O)O)cc1 [METHOTREXATE]
- IC50 (L1210 [3]): 0.005 µM

SMILES: Nc1nc(N)c2nc(CNc3ccc(C(=O)NC(C/C=C/C(=O)O)C(=O)O)cc3)cnc2n1 (centres undefined)
- IC50 (L1210 [4]): 0.031 µM
- IC50 (Dihydrofolate reductase [5]): 46 µM

SMILES: CN(Cc1cnc2nc(N)nc(N)c2n1)c1ccc(C(=O)N(CCC(=O)O)CC(=O)O)cc1
- IC50 (L1210 [6]): 12 µM
- IC50 (L1210 ( R81) [7]): 180 µM
- IC50 (Dihydrofolate reductase [5]): 0.038 µM

SMILES: Nc1nc(N)c2nc(CNc3ccc(C(=O)N[C@@H](CCC(=O)O)C(=O)O)cc3)cnc2n1 [AMINOPTERIN]
- IC50 (Dihydrofolate reductase [2]): 0.002 µM

SMILES: Nc1nc(N)c2nc(CNc3ccccc3C(=O)NC(CCC(=O)O)C(=O)O)cnc2n1 (centres undefined)
- inhibition [8]: 20%
- IC50 (L1210 [1]): 64 µM

SMILES: CN(Cc1cnc2nc(N)nc(N)c2n1)c1ccc(C(=O)NC(C/C=C/C(=O)O)C(=O)O)cc1 (centres undefined)
- IC50 (L1210 [4]): 0.35 µM
- IC50 (Dihydrofolate reductase [5]): 32 µM
- IC50 (L1210 ( R81) [9]): > 300 µM
